Test results published in the EternaBench riboswitch data.

Tested on: MS2 coat protein
Assay: apparent Kd, MS2 coat protein; higher = weaker binding; RNA-MaP array; tryptophan 2.4 mM where present
Method in brief: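 The apparent Kd is reported as the median of filtered per-cluster binding-curve fits. To get these curves, designs transcribed by stalled E. coli RNA polymerase on Illumina sequencing-chip clusters were titrated with SNAP-549-labelled MS2 coat protein from 0.7 or 1.5 nM, doubling to 3 µM. Titrations were run without and then with constant ligand in 100 mM Tris-HCl pH 7.5, 80 mM KCl, 4 mM MgCl2, BSA, DTT, yeast tRNA and Tween-20, and green signal was normalised to red-channel RNA signal and control-cluster median Fmax.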

[1] = designed as: ON switch for tryptophan, no ligand
[2] = ligand present: tryptophan, designed as: ON switch for tryptophan
[3] = designed as: OFF switch for tryptophan, no ligand
[4] = ligand present: tryptophan, designed as: OFF switch for tryptophan

## ACGUUGAAGUCGGCCGCCACUGAUUUCAUGUUCAACAUGAGGAUCACCCAUGUACCUUAUGUUAACAGGACCGGGACGUAUACGA
[1]
  apparent Kd: 479 nM
[2]
  apparent Kd: 117 nM

## CUCAUCCACGCGGCCGCCACUAUUUUUAGGUGUGGGUGUGACGUAUUACAUGAGGAUCACCCAUGUAGGACCGGGCGUGGAUGAG
[3]
  apparent Kd: 385 nM
[4]
  apparent Kd: 485 nM

## UAUCGUCAGACGGCCGCCACUAGAACAUGAGGAUCACCCAUGUAAGUGGCCGGUCUCCUCAUGACUAGGACCGGGUCUGACGAAU
[3]
  apparent Kd: 8.69 nM
[4]
  apparent Kd: 9.94 nM

## UAUUAUCAGUCGGCCGCCACUGACACAUGAGGAUCACCCAUGUAAUUUGGGUUAUAUAGAAAAUACAGGACCGGGACUAAGGCUA
[3]
  apparent Kd: 260 nM
[4]
  apparent Kd: 276 nM

## GGUUACUCUACGGCCGCCACUGAUAAAUAAUAAACCUGUACAUAAACAUGAGGAUCACCCAUGUACAGGACCGGGUAGUGUAACC
[1]
  apparent Kd: 32.8 nM
[2]
  apparent Kd: 24.1 nM

## UUCGUAUUGUCGGCCGCCACUGCAACAUGAGGAUCACCCAUGUAAGAAUGGUUGUAAAUAUAUUACAGGACCGGGACAAUAGUAA
[3]
  apparent Kd: 17.6 nM
[4]
  apparent Kd: 51.6 nM

## AGCGUGCAUAGGAAAACUAUGUACGCAAAUCGAGGACCGGUACGGCCGCCACUCGUCCUCAACAUGAGGAUCACCCAUGUAAUAA
[3]
  apparent Kd: 19.9 nM
[4]
  apparent Kd: 34.7 nM

## CUACAUUUGUAGAAACCGGUCAACAAUAAUCGAGGACCGGUACGGCCGCCACUCGUAUAAUUUAAUACAUGAGGAUCACCCAUGU
[1]
  apparent Kd: 14.9 nM
[2]
  apparent Kd: 15.4 nM

## AGUUAUUCGAACAUGGUUGACGAGUGGCAACGAGGACCGGUACGGCCGCCACUCGAAUAAACAUGAGGAUCACCCAUGUACAAAU
[1]
  apparent Kd: 342 nM
[2]
  apparent Kd: 287 nM

## CUUGGCUGUGCGGCCGCCACUGACUCAUCCUGCAUUACAUGAGGAUCACCCAUGUUGCGGCCUCCCAGGACCGGGCAUAGCCUGC
[1]
  apparent Kd: 390 nM
[2]
  apparent Kd: 91.3 nM

## GCUAGGUCAUCGGCCGCCACUAUUAGUGGUUCGAACAUGAGGAUCACCCAUGUGCCACAUGCGCAUAGGACCGGGAUGACCUAGC
[1]
  apparent Kd: 12.7 nM
[2]
  apparent Kd: 9.42 nM

## UCGUUUUAGUCGGCCGCCACUGUAUGCAUGUUUAACAUGAGGAUCACCCAUGUCCCGUUCUAUUUCAGGACCGGGACGUAAUCGA
[1]
  apparent Kd: 525 nM
[2]
  apparent Kd: 344 nM

## AUUGUCGUGUCGGCCGCCACUGUCAUGGUUUUCGUGGAAAACAUGAGGAUCACCCAUGUAAUUGACAGGACCGGGACAUGGCGGC
[3]
  apparent Kd: 9.29 nM
[4]
  apparent Kd: 10.4 nM

## UUUUACGGCGAUCUGGGUUUACCAGAUCGGCGAGGACCGGUACGGCCGCCACUCGUGUUUCUUUGACAUGAGGAUCACCCAUGUA
[1]
  apparent Kd: 26.9 nM
[2]
  apparent Kd: 16.2 nM

## CUAUAUAUAUCGGCCGCCACUUACUCAUGAGGUAACAACAUGAGGAUCACCCAUGUUUGAGGAUCAAGGACCGGGAUAUAUAUAG
[1]
  apparent Kd: 27.4 nM
[2]
  apparent Kd: 16.6 nM

## AAUUUAUGGUUCUUGAUGUAGUAUCUAUUUCGAGGACCGGUACGGCCGCCACUCGUAAAUUACAUGAGGAUCACCCAUGUUAGCU
[3]
  apparent Kd: 24.6 nM
[4]
  apparent Kd: 29.5 nM

## AACAUGAGGAUCACCCAUGUCCCAUGUGAACGAGGACCGGUACGGCCGCCACUCGACUGAGGCGGCACAUGAGGAUCACCCACAU
[1]
  apparent Kd: 170 nM
[2]
  apparent Kd: 314 nM

## ACAUUAGCCACGGCCGCCACUGCCUUAUGAUUAUAAGGAUUAAUGAACAUGAGGAUCACCCAUGUCAGGACCGGGUGCCUACCAU
[1]
  apparent Kd: 22 nM
[2]
  apparent Kd: 20.7 nM

## GGAGUAGAUGCGGCCGCCACUUUCUCAAGACACUACAUGAGGAUCACCCAUGUCCAUUCUACACUAAGGACCGGGCAUCCCAUGG
[1]
  apparent Kd: 54.3 nM
[2]
  apparent Kd: 39.5 nM

## GAGUAGAGGACGGCCGCCACUGAACAUGAGGAUCACCCAUGUCGUGAUCCGUUACCUAAAGAAGAUAGGACCGGGUCAUGUACUC
[3]
  apparent Kd: 27.3 nM
[4]
  apparent Kd: 28.7 nM

## GAGCUCGUGGACUGGCGUGCUCCGCUCCGUCGAGGACCGGUACGGCCGCCACUCGACAUGAGGAUCACCCAUGUGUGAGCUCGCG
[3]
  apparent Kd: 62.5 nM
[4]
  apparent Kd: 30.6 nM

## AAUAAUAAGGCGGCCGCCACUACACAUGAGGAUCACCCAUGUCUCGCGGGCUUGCGUUGGGAAUGUAGGACCGGGCCAAUAAUAA
[3]
  apparent Kd: 24.3 nM
[4]
  apparent Kd: 18.3 nM

## AGUUACUCGAACAUGGUUGACGAGUGGCAACGAGGACCGGUACGGCCGCCACUCGAAUAAACAUGAGGAUCACCCAUGUACAAAU
[1]
  apparent Kd: 135 nM
[2]
  apparent Kd: 104 nM

## AAUUAAACAUCGGCCGCCACUUACUCAUGAGGUAACAACAUGAGGAUCACCCAUGUUUGAGGAUCAAGGACCGGGAUGUAAUUUU
[1]
  apparent Kd: 29.8 nM
[2]
  apparent Kd: 22.2 nM

## AUAAUAAUCAUGGGUGAAGGUCCUCGCAAACGAGGACCGGUACGGCCGCCACUCGAACAUGAGGAUCACCCAUGUGUGAGGACCU
[1]
  apparent Kd: 58.8 nM
[2]
  apparent Kd: 36.9 nM

## AUAACCCUUGACUAAAACACUAAAUCAGUUCGAGGACCGGUACGGCCGCCACUCGUGUCAAGACAUGAGGAUCACCCAUGUACCU
[1]
  apparent Kd: 35.8 nM
[2]
  apparent Kd: 23.3 nM
